Laboratory results taken from ChEMBL document CHEMBL4732187, “Tetrahydroindazole inhibitors of CDK2/cyclin complexes” (Eur J Med Chem, 2021).
Calls of active or inactive are those of the source. The rule behind the calls is not given here.

What was measured:
[1] = molecular target: CDK1/Cyclin A (Homo sapiens) (UniProt P06493+P20248); assay: Inhibition of CDK1/CyclinA (unknown origin) at 1 uM using histone H1 as substrate preincubated for 20 mins followed by 33P-ATP addition and measured after 2 hrs by filter binding method; format: protein-complex assay
Chain of CDK1/Cyclin A (Homo sapiens) (P06493 whole entry, looked up): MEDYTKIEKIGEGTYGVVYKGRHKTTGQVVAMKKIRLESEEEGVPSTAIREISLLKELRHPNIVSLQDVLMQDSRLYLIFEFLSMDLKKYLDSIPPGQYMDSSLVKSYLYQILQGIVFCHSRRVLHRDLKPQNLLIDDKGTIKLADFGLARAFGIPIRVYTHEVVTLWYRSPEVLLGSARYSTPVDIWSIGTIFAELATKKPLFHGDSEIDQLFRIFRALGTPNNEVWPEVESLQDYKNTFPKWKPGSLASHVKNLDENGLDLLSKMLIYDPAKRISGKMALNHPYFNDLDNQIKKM
Chain of CDK1/Cyclin A (Homo sapiens) (P20248 whole entry, looked up): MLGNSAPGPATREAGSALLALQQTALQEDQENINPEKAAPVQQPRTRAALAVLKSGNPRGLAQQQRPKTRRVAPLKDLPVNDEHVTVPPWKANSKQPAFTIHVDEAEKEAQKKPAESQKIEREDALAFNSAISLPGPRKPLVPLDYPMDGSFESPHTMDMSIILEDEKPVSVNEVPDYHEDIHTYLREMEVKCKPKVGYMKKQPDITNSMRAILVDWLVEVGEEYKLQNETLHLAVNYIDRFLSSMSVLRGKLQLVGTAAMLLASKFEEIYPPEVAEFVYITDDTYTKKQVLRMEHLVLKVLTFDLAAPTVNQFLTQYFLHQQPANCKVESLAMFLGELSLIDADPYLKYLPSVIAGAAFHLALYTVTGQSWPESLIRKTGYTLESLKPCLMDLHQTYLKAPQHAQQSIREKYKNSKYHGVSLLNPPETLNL
Summary of the method: (§1)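 Radiometric filter-binding kinase assay at 10 μM ATP in pH 7.5 HEPES buffer with MgCl₂, EGTA, Brij35, BSA, Na₃VO₄, DTT and 1% DMSO. Compound was preincubated with kinase for 20 min at rt, then ³³P-ATP was added and the reaction ran 2 h at rt. Substrate was histone H1 at 20 μM, except myelin basic protein at 20 μM for CDK7/cyclin H and a peptide at 20 μM for CDK9/cyclin T1. Single dose, in duplicate.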

[2] = molecular target: Cyclin-dependent kinase 1/cyclin B1 (Homo sapiens) (UniProt P06493+P14635); assay: Inhibition of CDK1/Cyclin B (unknown origin) at 1 uM using histone H1 as substrate preincubated for 20 mins followed by 33P-ATP addition and measured after 2 hrs by filter binding method; format: protein-complex assay; summary of the method: as §1
Chain of Cyclin-dependent kinase 1/cyclin B1 (Homo sapiens) (P06493 whole entry, looked up, the tested form may be a part): as the sequence (P06493 whole entry, looked up) above
Chain of Cyclin-dependent kinase 1/cyclin B1 (Homo sapiens) (P14635 whole entry, looked up, the tested form may be a part): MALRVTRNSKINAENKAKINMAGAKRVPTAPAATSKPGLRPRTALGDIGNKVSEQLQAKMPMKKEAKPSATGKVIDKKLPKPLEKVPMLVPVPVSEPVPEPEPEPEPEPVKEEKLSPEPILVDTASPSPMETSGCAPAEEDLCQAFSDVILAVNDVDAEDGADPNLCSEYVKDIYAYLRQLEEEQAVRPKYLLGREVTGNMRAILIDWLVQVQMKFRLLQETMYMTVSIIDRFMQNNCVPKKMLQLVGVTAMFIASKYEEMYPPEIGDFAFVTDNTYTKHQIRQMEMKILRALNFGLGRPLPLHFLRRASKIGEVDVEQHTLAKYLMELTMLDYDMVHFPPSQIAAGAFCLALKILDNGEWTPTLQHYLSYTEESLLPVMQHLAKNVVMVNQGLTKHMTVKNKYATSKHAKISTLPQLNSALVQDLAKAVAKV

[3] = molecular target: CDK2/Cyclin A2 (Homo sapiens) (UniProt P24941+P20248); assay: Inhibition of human N-terminal GST-tagged CDK2 (1 to 298 residues)/Cyclin A (174 to 432 residues) expressed in Escherichia coli Turner (DE3) cells assessed as reduction in ADP formation at 1 uM using PKTPKKAKKL as substrate by resorufin dye based fluorescence assay
[4] = molecular target: CDK2/Cyclin A1 (Homo sapiens) (UniProt P24941+P78396); assay: Inhibition of CDK2/Cyclin A1 (unknown origin) at 1 uM using histone H1 as substrate preincubated for 20 mins followed by 33P-ATP addition and measured after 2 hrs by filter binding method; format: protein-complex assay; summary of the method: as §1
[5] = molecular target: Cyclin-dependent kinase 2/cyclin E1 (Homo sapiens) (UniProt P24864+P24941); assay: Inhibition of CDK1/Cyclin E (unknown origin) at 1 uM using histone H1 as substrate preincubated for 20 mins followed by 33P-ATP addition and measured after 2 hrs by filter binding method; format: protein-complex assay; summary of the method: as §1
[6] = molecular target: CDK2/Cyclin O (Homo sapiens) (UniProt P24941+P22674); assay: Inhibition of CDK1/Cyclin-O (unknown origin) at 1 uM using histone H1 as substrate preincubated for 20 mins followed by 33P-ATP addition and measured after 2 hrs by filter binding method; format: protein-complex assay; summary of the method: as §1
[7] = molecular target: CDK3/Cyclin E (Homo sapiens) (UniProt P24864+Q00526); assay: Inhibition of CDK3/Cyclin E (unknown origin) at 1 uM using histone H1 as substrate preincubated for 20 mins followed by 33P-ATP addition and measured after 2 hrs by filter binding method; format: protein-complex assay; summary of the method: as §1
Chain of CDK3/Cyclin E (Homo sapiens) (P24864 whole entry, looked up): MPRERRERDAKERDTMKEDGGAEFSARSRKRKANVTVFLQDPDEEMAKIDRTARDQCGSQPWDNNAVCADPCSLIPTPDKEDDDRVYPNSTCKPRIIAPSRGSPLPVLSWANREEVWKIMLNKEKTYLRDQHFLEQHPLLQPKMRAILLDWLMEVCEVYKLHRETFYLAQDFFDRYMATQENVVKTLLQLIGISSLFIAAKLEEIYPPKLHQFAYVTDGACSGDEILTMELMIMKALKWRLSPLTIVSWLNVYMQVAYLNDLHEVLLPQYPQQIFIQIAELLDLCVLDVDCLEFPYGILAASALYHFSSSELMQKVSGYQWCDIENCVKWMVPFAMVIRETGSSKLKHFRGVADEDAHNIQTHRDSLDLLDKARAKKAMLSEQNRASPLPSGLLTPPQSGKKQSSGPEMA
Chain of CDK3/Cyclin E (Homo sapiens) (Q00526 whole entry, looked up): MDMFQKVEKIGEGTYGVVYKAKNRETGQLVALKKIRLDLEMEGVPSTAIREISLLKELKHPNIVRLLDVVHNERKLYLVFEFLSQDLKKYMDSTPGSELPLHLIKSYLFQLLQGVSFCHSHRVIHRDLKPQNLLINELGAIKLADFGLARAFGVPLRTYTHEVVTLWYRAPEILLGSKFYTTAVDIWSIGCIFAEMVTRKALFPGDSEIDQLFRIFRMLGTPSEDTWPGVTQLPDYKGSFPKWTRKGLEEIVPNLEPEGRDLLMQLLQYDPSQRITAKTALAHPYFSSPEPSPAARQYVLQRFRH

[8] = molecular target: Cyclin-dependent kinase 4/cyclin D1 (Homo sapiens) (UniProt P11802+P24385); assay: Inhibition of CDK4/Cyclin D1 (unknown origin) at 1 uM using RB protein as substrate preincubated for 20 mins followed by 33P-ATP addition and measured after 2 hrs by filter binding method; format: protein-complex assay
Summary of the method: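 Radiometric filter-binding assay of CDK4/cyclin D1 using RB protein at 3 μM and ATP at 10 μM in pH 7.5 HEPES buffer with 1% DMSO. Compound was preincubated for 20 min at rt, then ³³P-ATP was added and the reaction ran 2 h at rt, with spotting on P81 paper. Single dose, in duplicate.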

[9] = molecular target: Cyclin-dependent kinase 5/CDK5 activator 1 (Homo sapiens) (UniProt Q00535+Q15078); assay: Inhibition of CDK5/p25 (unknown origin) at 1 uM using histone H1 as substrate preincubated for 20 mins followed by 33P-ATP addition and measured after 2 hrs by filter binding method; format: protein-complex assay; summary of the method: as §1
Chain of Cyclin-dependent kinase 5/CDK5 activator 1 (Homo sapiens) (Q00535 whole entry): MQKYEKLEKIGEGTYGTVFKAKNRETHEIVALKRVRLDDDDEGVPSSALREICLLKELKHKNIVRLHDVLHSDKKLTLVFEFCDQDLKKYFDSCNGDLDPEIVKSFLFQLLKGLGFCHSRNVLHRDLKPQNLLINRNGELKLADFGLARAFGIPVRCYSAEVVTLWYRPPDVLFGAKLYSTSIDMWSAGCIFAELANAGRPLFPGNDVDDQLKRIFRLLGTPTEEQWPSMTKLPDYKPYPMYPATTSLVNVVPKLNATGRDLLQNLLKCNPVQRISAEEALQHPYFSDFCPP
Chain of Cyclin-dependent kinase 5/CDK5 activator 1 (Homo sapiens) (Q15078 99-307 partner limits assumed): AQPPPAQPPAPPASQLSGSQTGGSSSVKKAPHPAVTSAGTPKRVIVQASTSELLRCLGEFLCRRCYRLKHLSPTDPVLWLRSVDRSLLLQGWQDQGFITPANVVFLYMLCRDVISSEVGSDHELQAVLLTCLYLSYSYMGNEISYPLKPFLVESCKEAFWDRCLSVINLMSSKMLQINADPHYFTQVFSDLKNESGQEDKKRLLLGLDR

[10] = molecular target: Cyclin-dependent kinase 7/ cyclin H (Homo sapiens) (UniProt P51946+P50613); assay: Inhibition of CDK7/Cyclin H (unknown origin) at 1 uM using myelin basic protein as substrate preincubated for 20 mins followed by 33P-ATP addition and measured after 2 hrs by filter binding method; format: protein-complex assay; summary of the method: as §1
[11] = organism: Homo sapiens; assay: Inhibition of CDK9/Cyclin T1 (unknown origin) at 1 uM using KTFCGTPEYLAPEVRREPRILSEEEQEMFRDFDYIAD as substrate preincubated for 20 mins followed by 33P-ATP addition and measured after 2 hrs by filter binding method; summary of the method: as §1
[12] = molecular target: CDK6/cyclin D1 (Homo sapiens) (UniProt P24385+Q00534); assay: Inhibition of CDK6/Cyclin D1 (unknown origin) at 1 uM using RB protein as substrate preincubated for 20 mins followed by 33P-ATP addition and measured after 2 hrs by filter binding method
[13] = molecular target: CDK2/Cyclin A2 (Homo sapiens, UniProt P24941); assay: Inhibition of human N-terminal GST-tagged CDK2 (1 to 298 residues)/Cyclin A (174 to 432 residues) expressed in Escherichia coli Turner (DE3) cells assessed as reduction in ADP formation using PKTPKKAKKL as substrate by resorufin dye based fluorescence assay
[14] = molecular target: CDK2/Cyclin A1 (Homo sapiens, UniProt P24941); assay: Inhibition of CDK2/Cyclin A1 (unknown origin) using histone H1 as substrate preincubated for 20 mins followed by 33P-ATP addition and measured after 2 hrs by filter binding method; format: protein-complex assay
[15] = molecular target: Cyclin-dependent kinase 2/cyclin E1 (Homo sapiens, UniProt P24941); assay: Inhibition of CDK2/Cyclin E (unknown origin) using histone H1 as substrate preincubated for 20 mins followed by 33P-ATP addition and measured after 2 hrs by filter binding method; format: protein-complex assay
[16] = molecular target: CDK2/Cyclin O (Homo sapiens, UniProt P22674+P24941); assay: Inhibition of CDK2/Cyclin-O (unknown origin) using histone H1 as substrate preincubated for 20 mins followed by 33P-ATP addition and measured after 2 hrs by filter binding method; format: protein-complex assay
[17] = system: MCF7; assay: Antiproliferative activity against human MCF7 cells assessed as reduction in cell viability up to 200 uM after 72 hrs by alamarBlue assay; format: functional, cell-based; conditions: dose microM <=200, time 72.0 hrs
Summary of the method: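 MCF-7 cells seeded at 5000 per well and incubated overnight at 37 °C, 5% CO₂, then exposed to 8 concentrations from 0.00256 μM to 200 μM for 72 h. alamarBlue was then added and incubated 90 min at 37 °C. Proliferating cells were read by fluorescence (ex 530 nm, em 590 nm). Staurosporine served as positive control.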

[18] = molecular target: Heat shock protein HSP90 (Homo sapiens) (UniProt P07900+P08238); assay: Inhibition of HSP90 (unknown origin); format: protein assay
[19] = Apparent permeability across apical to basolateral side in MDCK cells at 1 uM after 2 hrs by LC-MS/MS analysis; format: ADME, cell-based, Canis lupus familiaris; conditions: dog
Summary of the method: (§2)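 MDCK monolayers were washed twice with pre-warmed HBSS (10 mM HEPES, pH 7.4) and equilibrated for 30 min at 37 °C. Compound at 1 μM in HBSS (0.5% DMSO final) was added to the apical or the basolateral donor side. After 2 h at 37 °C, donor and receiver samples were quenched in cold methanol with internal standards and analysed by LC-MS/MS. Runs were in duplicate; 100 μM Lucifer Yellow checked monolayer integrity.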

[20] = Apparent permeability across basolateral to apical side in MDCK cells at 1 uM after 2 hrs by LC-MS/MS analysis; format: ADME, cell-based, Canis lupus familiaris; conditions: dog; summary of the method: as §2
[21] = Efflux ratio of apparent permeability across basolateral to apical side over apical to basolateral side in MDCK cells at 1 uM after 2 hrs by LC-MS/MS analysis; format: ADME, cell-based, Canis lupus familiaris; conditions: dog
Summary of the method: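 MDCK monolayers washed twice with pre-warmed HBSS (10 mM HEPES, pH 7.4) and equilibrated 30 min at 37 °C. 1 μM working solution (0.5% DMSO final) added to apical or basolateral donor side, 37 °C for 2 h, run in duplicate. Donor and receiver samples quenched in cold methanol with internal standards and quantified by LC-MS/MS. Monolayer integrity checked by Lucifer Yellow (100 μM) leakage.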

[22] = Permeability across apical to basolateral side in MDCK cells assessed as drug recovery at 1 uM after 2 hrs by LC-MS/MS analysis; format: ADME, cell-based, Canis lupus familiaris; conditions: dog; summary of the method: as §2
[23] = Permeability across basolateral to apical side in MDCK cells at 1 uM after 2 hrs by LC-MS/MS analysis; format: ADME, cell-based, Canis lupus familiaris; conditions: dog; summary of the method: as §2

Structure (SMILES): Cc1nn(-c2ccccn2)c2c1C(=O)CC(C)C2Br (cis isomer)
- inhibition [1]: inactive
- inhibition [2]: inactive
- inhibition [3]: inactive
- inhibition [4]: inactive
- inhibition [5]: inactive
- inhibition [6]: inactive
- inhibition [7]: inactive
- inhibition [8]: inactive
- inhibition [9]: inactive
- inhibition [10]: inactive
- inhibition [11]: inactive
- inhibition [12]: inactive

Structure (SMILES): Cc1nn(-c2ccccn2)c2c1C(=O)CC(C)(C)C2Br (stereo not drawn)
- IC50 [13]: 2600 nM
- IC50 [14]: 134 nM
- IC50 [15]: 27.4 nM
- IC50 [16]: 108 nM
- Activity [17]: inactive
- inhibition [18]: inactive
- Papp A→B at 2 h, 1 µM [19]: 20.1 ×10⁻⁶ cm/s
- Papp B→A at 2 h, 1 µM [20]: 9.52 ×10⁻⁶ cm/s
- Ratio [21]: 0.47
- Drug recovery [22]: 52.4%
- Drug recovery [23]: 49.8%
